Here are results for 6 compounds from ChEMBL document CHEMBL1121536, “C(14)-fluorinated prostaglandins: synthesis and biological evaluation of the methyl esters of (+)-14-fluoro-, (+)-15-epi-14-fluoro-, (+)-13(E)-14-fluror-, and (+)-13(E)-15-epi-14-fluoroprostaglandin F2 alpha” (1980).

Where only a bound is given, the exact number is not on record here.

Assay [1] relates to Cricetinae gen. sp. The experiment in a line: The compound was evaluated for the hamster uterine contraction in vitro on uterine strips.
The next assay concerns Gerbillinae. The assay is described as follows: The compound was evaluated for the gerbil colon contraction in vitro on colon strips.
Assay [2] concerns Cricetinae gen. sp. The assay is described as follows: The compound was evaluated for the antifertility activity in hamster at 12.5 ug administered subcutaneously. It counts as functional, Cricetulus griseus. The essentials:
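Hamsters were dosed subcutaneously, daily, in groups of ten. The minimum effective dose was the lowest dose per hamster per day giving no pregnancies (no implants) in the group. Potency was derived by comparing each compound's minimum effective dose with that of natural PGF2α.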

With `CCCCC[C@@H](O)/C=C/[C@@]1(F)[C@H](O)C[C@H](O)[C@@H]1C/C=C\CCCC(=O)OC`, the relative potency (PGF2α = 1) in the assay on Cricetinae gen. sp. [1] was determined as 0.022; with Gerbillinae, 0.011; with Cricetinae gen. sp. [2], 1.

For `CCCCC[C@H](O)/C=C/[C@@]1(F)[C@H](O)C[C@H](O)[C@@H]1C/C=C\CCCC(=O)OC`, the relative potency (PGF2α = 1) in the assay on Cricetinae gen. sp. [1] turned out to be 0.28; in the assay on Gerbillinae, 0.001; in the assay with Cricetinae gen. sp. [2], 12.5.

On to `CCCCC[C@H](O)/C(F)=C/[C@@H]1[C@@H](C/C=C\CCCC(=O)OC)[C@@H](O)C[C@H]1O`, for which the relative potency (PGF2α = 1) in the assay on Cricetinae gen. sp. [1] is 0.263; with Gerbillinae, 0.023; with Cricetinae gen. sp. [2], below 0.5.

As for `CCCCC[C@@H](O)/C(F)=C/[C@@H]1[C@@H](C/C=C\CCCC(=O)OC)[C@@H](O)C[C@H]1O`, the relative potency (PGF2α = 1) in the assay with Cricetinae gen. sp. [1] was found to be 0.025; in the assay on Gerbillinae, 0.0034; in the assay on Cricetinae gen. sp. [2], 0.5.

With `CCCCC[C@@H](O)/C(F)=C\[C@@H]1[C@@H](C/C=C\CCCC(=O)OC)[C@@H](O)C[C@H]1O`, the relative potency (PGF2α = 1) in the assay on Cricetinae gen. sp. [1] is 0.36; in the assay on Gerbillinae it was 0.15; in the assay with Cricetinae gen. sp. [2], above 1.

`CCCCC[C@H](O)/C(F)=C\[C@@H]1[C@@H](C/C=C\CCCC(=O)OC)[C@@H](O)C[C@H]1O`: the relative potency (PGF2α = 1) was 0.0002 with Cricetinae gen. sp. [1], 0.002 in the assay with Gerbillinae and below 0.1 with Cricetinae gen. sp. [2].
